ChEMBL document CHEMBL1671632, “Genetic basis of multidrug resistance in Acinetobacter baumannii clinical isolates at a tertiary medical center in Pennsylvania” (2008)
≈ marks a conversion by molar mass, not a printed value.

Assays:
Acinetobacter baumannii [1] = test: Antimicrobial activity against multidrug-resistant Acinetobacter baumannii by Etest method; assay type: functional
Acinetobacter baumannii [2] = test: Antimicrobial activity against multidrug-resistant Acinetobacter baumannii expressing aac(6')-1b gene by Etest method; assay type: functional
Acinetobacter baumannii [3] = test: Antimicrobial activity against multidrug-resistant Acinetobacter baumannii assessed as resistant isolates by disk diffusion method; assay type: functional
How it was run: (§1)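 Standard disk diffusion was done on Mueller-Hinton agar with ampicillin-sulbactam, ceftazidime, cefepime, meropenem, tobramycin, gentamicin, ciprofloxacin and tetracycline. Isolates were called susceptible or resistant using CLSI breakpoints.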

Acinetobacter baumannii [4] = test: Antimicrobial activity against multidrug-resistant Acinetobacter baumannii expressing aph(3')-Vla gene by Etest method; assay type: functional
Acinetobacter baumannii [5] = test: Antimicrobial activity against multidrug-resistant Acinetobacter baumannii expressing armA gene by Etest method; assay type: functional
Acinetobacter baumannii [6] = test: Antimicrobial activity against multidrug-resistant Acinetobacter baumannii assessed as resistant isolates by disk diffusion method in presence of beta-lactamase inhibitor Sulbactam; assay type: functional; how it was run: as §1
Acinetobacter baumannii [7] = test: Antimicrobial activity against multidrug-resistant Acinetobacter baumannii expressing armA and bla oxa-23 gene assessed as resistant isolates by disk diffusion method; assay type: functional; how it was run: as §1
Acinetobacter baumannii [8] = test: Antimicrobial activity against Acinetobacter baumannii AB017 transformant harboring bla-OXA-23 gene by Etest method; assay type: functional
Acinetobacter baumannii [9] = test: Antimicrobial activity against Acinetobacter baumannii HE130 lacking bla-OXA-23 gene by Etest method
Acinetobacter baumannii [10] = test: Antimicrobial activity against Acinetobacter baumannii AB026 transformant harboring bla-OXA-23 gene by Etest method; assay type: functional

NCC[C@H](O)C(=O)N[C@@H]1C[C@H](N)[C@@H](O[C@H]2O[C@H](CN)[C@@H](O)[C@H](O)[C@H]2O)[C@H](O)[C@H]1O[C@H]1O[C@H](CO)[C@@H](O)[C@H](N)[C@H]1O [AMIKACIN]
MIC (Acinetobacter baumannii [1]): 128 µg/mL (≈ 219 µM)
MIC (Acinetobacter baumannii [2]): 2 µg/mL (≈ 3.42 µM)
Activity (Acinetobacter baumannii [3]): 36.7%
MIC (Acinetobacter baumannii [4]): 12 µg/mL (≈ 20.5 µM)
MIC (Acinetobacter baumannii [5]): > 256 µg/mL

CC1(C)S[C@@H]2[C@H](NC(=O)[C@H](N)c3ccccc3)C(=O)N2[C@H]1C(=O)O [AMPICILLIN]
Activity (Acinetobacter baumannii [6]): 40.8%

CO/N=C(\C(=O)N[C@@H]1C(=O)N2C(C(=O)[O-])=C(C[N+]3(C)CCCC3)CS[C@H]12)c1csc(N)n1 [CEFEPIME]
Activity (Acinetobacter baumannii [3]): 79.6%

CC(C)(O/N=C(\C(=O)N[C@@H]1C(=O)N2C(C(=O)[O-])=C(C[n+]3ccccc3)CS[C@H]12)c1csc(N)n1)C(=O)O [CEFTAZIDIME]
Activity (Acinetobacter baumannii [3]): 87.8%

O=C(O)c1cn(C2CC2)c2cc(N3CCNCC3)c(F)cc2c1=O [CIPROFLOXACIN]
Activity (Acinetobacter baumannii [3]): 95.9%

C[C@@H](O)[C@H]1C(=O)N2C(C(=O)O)=C(SCCNC=N)C[C@H]12 [IMIPENEM ANHYDROUS]
Activity (Acinetobacter baumannii [7]): 18.4%
MIC (Acinetobacter baumannii [8]): 4 µg/mL (≈ 13.4 µM)
MIC (Acinetobacter baumannii [9]): 0.5 µg/mL (≈ 1.67 µM)

C[C@@H](O)[C@H]1C(=O)N2C(C(=O)O)=C(S[C@@H]3CN[C@H](C(=O)N(C)C)C3)[C@H](C)[C@H]12 [MEROPENEM]
Activity (Acinetobacter baumannii [3]): 22.4%
MIC (Acinetobacter baumannii [10]): 6 µg/mL (≈ 15.6 µM)
MIC (Acinetobacter baumannii [9]): 0.125 µg/mL (≈ 0.326 µM)

CN(C)[C@@H]1C(O)=C(C(N)=O)C(=O)[C@@]2(O)C(O)=C3C(=O)c4c(O)cccc4[C@@](C)(O)[C@H]3C[C@@H]12 [TETRACYCLINE]
Activity (Acinetobacter baumannii [3]): 79.6%

NC[C@H]1O[C@H](O[C@H]2[C@H](O)[C@@H](O[C@H]3O[C@H](CO)[C@@H](O)[C@H](N)[C@H]3O)[C@H](N)C[C@@H]2N)[C@H](N)C[C@@H]1O [TOBRAMYCIN]
Activity (Acinetobacter baumannii [3]): 61.2%

GENTAMICIN
Percent resistant isolates (Acinetobacter baumannii [3]): 77.6%
